Data taken from PubChem BioAssay.
Results filed as inconclusive are left out.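 The calls were made as follows, unless noted: active = inhibition over a set limit, the all-compound mean plus 3 SD, in both replicate runs; inconclusive = over that limit in just one replicate run; inactive = at or under that limit in both runs.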

Assays:
[1] = OD615 S. cerevisiae growth inhibition, permissive medium, pilot counter-assay, permissive growth control for S. cerevisiae lifespan shortening project (AID 705;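 active = growth inhibition above 25% in both replicates, a cutoff set 3 SD above the mean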); conditions: OD615, 24 h, at 10 µM, active compounds read high
Procedure, shortened: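 assay system = Saccharomyces cerevisiae strain carrying genetically modified DeaD replicative-lifespan system | medium = SC raffinose/galactose permissive medium | dosing = 10 µM single dose, 0.25% DMSO | schedule = 24 h compound exposure at 30 °C after 4 h pre-growth | measured by = OD at 615 nm | read-out basis = growth inhibition from lowered OD615 after 24 h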

[2] = Restrictive medium S. cerevisiae growth inhibition, OD615, pilot screen of yeast lifespan reduction project, restrictive growth control (AID 706;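 active = growth inhibition above a set limit, 3 SD over mean compound inhibition, in both replicates, cut at about 43% in these data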;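 also: modified DeaD lifespan yeast strain shifted to restrictive glucose medium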); conditions: OD615, 48 h, at 10 µM, active compounds read high
Procedure, shortened: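 Buffer or medium: CSMM-D glucose medium. Material: genetically modified Saccharomyces cerevisiae, DeaD replicative lifespan assay strain. Times: 48 h compound exposure at 30 °C. Measured by: optical density at 615 nm.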

[3] = viability gain of MRP-1-high H69AR cells under doxorubicin, pilot screen, MRP-1 activator project, CellTiter-Glo, duplicate (AID 807;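 active = viability increase at or above a cutoff of the median across tested compounds plus 3 SD, cut at about 8.5% in these data, passing the limit was not always enough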;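 also: compound pretreatment 18-22 h then 72 h combined with doxorubicin; 0% = doxorubicin alone and 100% = vehicle without doxorubicin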); conditions: H69AR viability with doxorubicin, CellTiter-Glo luminescence; at 10 µM; active compounds read high
[4] = growth suppression of PTEN-deleted HCT116, pilot screen, cell-based, HCT116 clonal line, CellTiter-Glo (AID 824;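 active = viability at or below 27.92% in each of two runs, the all-compound median minus 4 SD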;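 also: 0% = 20 µM Hyamine control and 100% = vehicle cell control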); conditions: 60 h, at 10 µM, active compounds read low
[5] = inhibitors of the yeast RAM network, pilot screen, dse1pr::URA3 reporter, 5-FOA selection (AID 869);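 also: 0% = DMSO wells with no growth and 100% = 10 µM 1-NA-PP1 with full growth; RAM network block rescues cells from 5-FOA so hits raise OD615 growth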; conditions: S. cerevisiae dse1pr::URA3 5-FOA growth, OD615, 2 d; at 10 µM; active compounds read high; strain carries analog-sensitive mutant Cbk1 kinase
[6] = RAM signaling pathway blockade in yeast – S. cerevisiae, Pdr1DBD-CYC8 efflux-inhibited sensitized strain, primary screen (AID 1298;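 active = RAM network inhibition above 8.4% in each of two replicates, 3 SD over the compound average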;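 also: 0% = DMSO untreated cells without growth and 100% = 10 µM 1-NA-PP1 full growth; higher means more yeast growth rescued from 5-FOA killing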); conditions: S. cerevisiae cbk1-as DSE1-URA3 strain, 5-FOA growth OD615, 2 d; at 50 µM; active compounds read high

COc1ccc(OC)c(S(=O)(=O)N2CCCCC2C(=O)N2CCN(c3ccccn3)CC2)c1 (stereo unspecified)
inactive: growth inhibition [1] 1.82% | growth inhibition [2] -0.22% | viability increase [3] -4.71% | viability [4] 91.8% | inhibition [5] 1.77% | RAM network inhibition [6] 7.83%

COc1ccc(S(=O)(=O)Nc2ccc(S(=O)(=O)N3CCOCC3)cc2)cc1
inactive: growth inhibition [1] -3.87% | growth inhibition [2] -1.83% | viability increase [3] -1.49% | viability [4] 101% | inhibition [5] 1.18% | RAM network inhibition [6] 2.87%

Cc1ccc(N2CC(C(=O)OCC(=O)C(C)(C)C)CC2=O)cc1 (stereo unspecified)
inactive: growth inhibition [1] 7.84% | growth inhibition [2] 8.49% | viability increase [3] -1.06% | viability [4] 101% | inhibition [5] 0.56% | RAM network inhibition [6] 3.64%

COc1ccc(CCNC(=O)c2oc3ccc(S(=O)(=O)N4CCOCC4)cc3c2C)cc1OC
inactive: growth inhibition [1] -0.835% | growth inhibition [2] -1.39% | viability increase [3] -4.32% | viability [4] 78.8% | inhibition [5] 1.17% | RAM network inhibition [6] 3.69%

C=CCC1(O)C(=O)N2C(=C1C(=O)N1CCOCC1)c1ccccc1CC2(C)C (stereo unspecified)
inactive: growth inhibition [1] 5.07% | growth inhibition [2] -8.41% | viability increase [3] -2.47% | viability [4] 99.4% | inhibition [5] 0.41% | RAM network inhibition [6] 2.11%

O=c1c2cnn(-c3ccccc3)c2nc(-c2ccco2)n1-c1ccccc1
inactive: growth inhibition [1] -4.83% | growth inhibition [2] -7.2% | viability increase [3] -5.59% | viability [4] 55.4% | inhibition [5] 1.39% | RAM network inhibition [6] 8.81%

CCn1nc(C(=O)NC2=NCCS2)c2ccccc2c1=O
inactive: growth inhibition [1] 9.05% | growth inhibition [2] -1.14% | viability increase [3] -2.76% | viability [4] 104% | inhibition [5] 1.19% | RAM network inhibition [6] 3.32%

C=C1c2ccc(C)cc2NC(=O)N1c1ccccc1
inactive: growth inhibition [1] 3.26% | growth inhibition [2] 8.36% | viability increase [3] -3.76% | viability [4] 94.2% | inhibition [5] 0.375% | RAM network inhibition [6] 0.1%

Cc1ccc(S(=O)(=O)c2cccc(S(=O)(=O)N3CCCC3)c2)cc1S(=O)(=O)N1CCCC1
inactive: growth inhibition [1] -2.43% | growth inhibition [2] -5.35% | viability increase [3] -3.64% | viability [4] 44.4% | inhibition [5] 1.4% | RAM network inhibition [6] 2.38%

COc1cc(C(=O)NCc2ccc3c(c2)OCO3)ccc1OCc1c(C)noc1C
inactive: growth inhibition [1] 2.15% | growth inhibition [2] -2.32% | viability increase [3] -1.5% | viability [4] 95.1% | inhibition [5] 2.5% | RAM network inhibition [6] 3.79%

COc1ccccc1C(=O)Nc1ccc2c(c1)OCO2
inactive: growth inhibition [1] 4.22% | growth inhibition [2] -12.9% | viability increase [3] -3.95% | viability [4] 89.2% | inhibition [5] 2.47% | RAM network inhibition [6] -1.49%

O=C(CSc1nc2c(c(=O)n1-c1ccc(Cl)cc1)SCC2)N1CCCC1
inactive: growth inhibition [1] 1.32% | growth inhibition [2] 24.2% | viability increase [3] -4.23% | viability [4] 101% | inhibition [5] 1.31% | RAM network inhibition [6] 0.57%

COc1ccc(C2C(C(=O)c3cccs3)=C(O)C(=O)N2c2nncs2)cc1 (stereo unspecified)
inactive: growth inhibition [1] -15.5% | growth inhibition [2] -14.4% | viability increase [3] -1.95% | viability [4] 102% | inhibition [5] 0.41% | RAM network inhibition [6] 2.46%

CCCC(=O)c1cc(F)c(N2CCN(CCC#N)CC2)cc1C
inactive: growth inhibition [1] -9.06% | growth inhibition [2] -15.5% | viability increase [3] -0.66% | viability [4] 93.6% | inhibition [5] 2.97% | RAM network inhibition [6] 3.23%

C=C(C)Cn1c(CCCNC(=O)CC)nc2ccccc21
inactive: growth inhibition [1] -5.08% | growth inhibition [2] 14.8% | viability increase [3] -1.27% | viability [4] 96% | inhibition [5] 1.54% | RAM network inhibition [6] -0.92%

COc1cc(C(C)=O)ccc1OC(=O)C(C)N1C(=O)c2ccccc2C1=O (stereo unspecified)
inactive: growth inhibition [1] -17.5% | growth inhibition [2] -5.68% | viability increase [3] -2.73% | viability [4] 93.9% | inhibition [5] 1.02% | RAM network inhibition [6] 3.8%

C/C(CC(O)c1ccc2ccccc2n1)=N/O (stereo unspecified)
inactive: growth inhibition [1] 1.34% | growth inhibition [2] 1.94% | viability increase [3] -0.7% | viability [4] 103% | inhibition [5] 0.445% | RAM network inhibition [6] 1.08%

O/N=C1/C2C3CC4C5C3C1C5C1(OCCO1)C42 (stereo unspecified)
inactive: growth inhibition [1] -8.1% | growth inhibition [2] -16.9% | viability increase [3] -1.45% | viability [4] 99% | inhibition [5] 1.39% | RAM network inhibition [6] 3.89%

CCNC(=O)CN(C1CCCCC1)S(=O)(=O)c1ccc(F)cc1
inactive: growth inhibition [1] -8.23% | growth inhibition [2] -2.66% | viability increase [3] -2.01% | viability [4] 91% | inhibition [5] 3.43% | RAM network inhibition [6] -0.15%

C(=C\CSc1nnnn1-c1ccccc1)/CSc1nnnn1-c1ccccc1
inactive: growth inhibition [1] -9.57% | growth inhibition [2] -3.65% | viability increase [3] -1.58% | viability [4] 87.6% | inhibition [5] 3.83% | RAM network inhibition [6] 10%

CCn1cc(C(=O)NCCCOC)c2cc(OC)c(OC)cc2c1=O
inactive: growth inhibition [1] -10.7% | growth inhibition [2] 0.745% | viability increase [3] -2.42% | viability [4] 104% | inhibition [5] 2.5% | RAM network inhibition [6] 3.59%

CS(=O)(=O)NCCSCc1ccc(Cl)cc1
inactive: growth inhibition [1] -8.71% | growth inhibition [2] -3.54% | viability increase [3] -0.89% | viability [4] 97.9% | inhibition [5] 1.62% | RAM network inhibition [6] 4.47%

CCc1c(C)sc(NC(=O)C2CCCCC2C(=O)O)c1C(N)=O (stereo unspecified)
inactive: growth inhibition [1] 15.1% | growth inhibition [2] 25.8% | viability increase [3] -4% | viability [4] 101% | inhibition [5] 1.77% | RAM network inhibition [6] 9.48%

CCCOc1ccc(/C(O)=C2/C(=O)C(=O)N(CCN(C)C)C2c2ccco2)cc1 (stereo unspecified)
inactive: growth inhibition [1] -0.855% | growth inhibition [2] 13.9% | viability increase [3] -4.27% | viability [4] 99.6% | inhibition [5] -0.28% | RAM network inhibition [6] -1.54%

C#CCN1C(=O)C(O)(CC(=O)c2ccc(OC)c(OC)c2)c2ccccc21 (stereo unspecified)
inactive: growth inhibition [1] 2.17% | growth inhibition [2] 0.69% | viability increase [3] -5.17% | viability [4] 48% | inhibition [5] 1.62% | RAM network inhibition [6] 1.98%

COc1cc(C)c(C(C)C)cc1S(=O)(=O)n1cnc(C)c1
inactive: growth inhibition [1] 0.115% | growth inhibition [2] 6.4% | viability increase [3] -3.58% | viability [4] 37.8% | inhibition [5] 0.425% | RAM network inhibition [6] 4.02%

CCN1C=C(C(=O)OC)C(c2cccc(C)c2)C(C(=O)OC)=C1
inactive: growth inhibition [1] -1.2% | growth inhibition [2] -11.5% | viability increase [3] -3.43% | viability [4] 86% | inhibition [5] 3.02% | RAM network inhibition [6] 4.35%

Cc1c(C(=O)NCc2ccccn2)oc2ccc(S(=O)(=O)N3CCOCC3)cc12
inactive: growth inhibition [1] -0.375% | growth inhibition [2] -7.32% | viability increase [3] -3.28% | viability [4] 94.4% | inhibition [5] 1.13% | RAM network inhibition [6] 0.56%

CC(Sc1nc2c(c(=O)n(C)c(=O)n2C)n1Cc1cc2c(cc1Cl)OCO2)C(=O)O (stereo unspecified)
inactive: growth inhibition [1] -10.7% | growth inhibition [2] -5.16% | viability increase [3] -0.64% | viability [4] 99.9% | inhibition [5] 1.83% | RAM network inhibition [6] 1.02%

Cc1nnc(NC(=O)CSc2nccn2-c2cccc(C)c2C)s1
inactive: growth inhibition [1] -7.29% | growth inhibition [2] 11.5% | viability increase [3] -5.19% | viability [4] 30.1% | inhibition [5] 0.035% | RAM network inhibition [6] 4.71%

CCc1cccc(C)c1NC(=O)CCCC(=O)O
inactive: growth inhibition [1] -0.24% | growth inhibition [2] -1.56% | viability increase [3] -1.29% | viability [4] 102% | inhibition [5] 0.44% | RAM network inhibition [6] -0.21%

CCCC(C)NC(=O)c1ccc(F)cc1 (stereo unspecified)
inactive: growth inhibition [1] -11.8% | growth inhibition [2] -7.83% | viability increase [3] -1.81% | viability [4] 99.9% | inhibition [5] 0.66% | RAM network inhibition [6] 1.8%

CCC(C)(C(=O)NC1CCCC1)N(C(=O)CNC(C)=O)c1ccccc1 (stereo unspecified)
inactive: growth inhibition [1] -11.6% | growth inhibition [2] -1.64% | viability increase [3] -1.96% | viability [4] 98.3% | inhibition [5] 3.23% | RAM network inhibition [6] 3.45%

CCNc1nc(-c2ccc(Cl)cc2)cs1
inactive: growth inhibition [1] 1.33% | growth inhibition [2] 0.05% | viability increase [3] -1.74% | viability [4] 84.4% | inhibition [5] -0.24% | RAM network inhibition [6] -0.26%

O=C1N=C(c2ccccc2)C(c2ccccc2)N1 (stereo unspecified)
inactive: growth inhibition [1] -9.57% | growth inhibition [2] 0.595% | viability increase [3] -3.35% | viability [4] 90.8% | inhibition [5] 1.23% | RAM network inhibition [6] 1.06%

COc1ccc(S(=O)(=O)N2CCCCC2C(=O)O)cc1OC (stereo unspecified)
inactive: growth inhibition [1] -7% | growth inhibition [2] -10.8% | viability increase [3] -0.69% | viability [4] 101% | inhibition [5] 2.17% | RAM network inhibition [6] 5.22%

O=C(O)c1ccc(N2C(=O)CC(Cc3ccccc3)C2=O)cc1 (stereo unspecified)
inactive: growth inhibition [1] -3.14% | growth inhibition [2] 2.02% | viability increase [3] -1.42% | viability [4] 100% | inhibition [5] -0.025% | RAM network inhibition [6] 0.72%

COc1ccc(OC)c2c(C)cc(N3CCCN(C)CC3)nc12
inactive: growth inhibition [1] 3.26% | growth inhibition [2] -3.9% | viability increase [3] -4.81% | viability [4] 85.9% | inhibition [5] 0.015% | RAM network inhibition [6] 0%

CCOC(=O)c1c(NC(=O)OC)sc(C(=O)N(CC)CC)c1C
inactive: growth inhibition [1] -14.6% | growth inhibition [2] -12.4% | viability increase [3] -1.31% | viability [4] 93% | inhibition [5] 1.47% | RAM network inhibition [6] 1.79%

CC1(C)CC(=O)C(C=NC2CC(C)(C)NC(C)(C)C2)=C(O)C1
inactive: growth inhibition [1] -1.6% | growth inhibition [2] -7.89% | viability increase [3] 0.22% | viability [4] 95.5% | inhibition [5] 1.82% | RAM network inhibition [6] 4.6%

O=C(CCn1nnc2ccccc21)N1CCC(O)(c2cccc(F)c2)CC1
inactive: growth inhibition [1] -3.14% | growth inhibition [2] -7.45% | viability increase [3] -2.75% | viability [4] 101% | inhibition [5] 2.4% | RAM network inhibition [6] 1.86%
